Results published in ChEMBL document CHEMBL1121795, “Esters of isoguvacine as potential prodrugs” (J Med Chem, 1981).

Columns and labels:
[1] = Half-life was measured in 10% human serum at 10 mM of ester; assay type: ADME
Method in brief: (§1)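 Medium was 45 mL 0.5 M KCl, 0.5 mL phosphate buffer and 5.0 mL human serum (protein 69–78 mg/mL, BSA standard), N2-purged 2 h with pH held at 7.2–7.6 using 0.1 N HCl. Ester (0.05 or 0.5 mmol) was added; a pH-stat held 7.35 with 0.1 or 0.5 N NaOH at 37 °C. Half-life was calculated from base consumed.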

[2] = organism: Mus musculus; test: Compound was tested for anticonvulsant activity by measuring its effect on convulsions induced by electroshock in mice.; assay type: functional
Method in brief: (§2)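 Mice, at least five per group at each time point, received the ester ip; convulsions were induced 0.5, 1, 2, 3, 4, 5, 6, 17 and 24 h later. Value is the minimum effective anticonvulsant dose (mg/kg), with the time between dosing and onset of activity.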

[3] = organism: Mus musculus; test: Compound was tested for anticonvulsant activity by measuring its effect on convulsions induced by isoniazide in mice.; assay type: functional; method in brief: as §2
[4] = organism: Mus musculus; test: Compound was tested for anticonvulsant activity by measuring its effect on convulsions induced by bicuculline in mice.; assay type: functional; method in brief: as §2
[5] = Half-life was measured in 10% human serum at 10 mM concentration; assay type: ADME; method in brief: as §1
[6] = Half-life was measured in 10% human serum at 1 mM concentration; assay type: ADME; method in brief: as §1
[7] = Half-life was measured in 0.5 M KCl at 10 mM concentration; assay type: ADME; settings: 0.5 M KCl solution
Method in brief: (§3)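 Chemical stability was measured with 0.5 mmol ester in 50 mL 0.5 M KCl plus 0.5 mL pH 7.00 phosphate buffer (10 mM), at pH 7.35 and 37 °C. pH-stat titration with 0.5 N NaOH recorded base consumption against time for the 2 acid equivalents released. Pseudo-first-order half-life, mean of at least two runs.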

[8] = Half-life was measured in 10% human serum at 1 mM dose.; assay type: ADME; method in brief: as §1
[9] = Half-life was measured in 10% human serum at 10 mM dose.; assay type: ADME; method in brief: as §1
[10] = Half-life was measured in 0.5 M KCl at 10 mM dose.; assay type: ADME; settings: 0.5 M KCl solution; method in brief: as §3

| Compound | half-life at 10000 µM [1] | Anticonvulsant dose [2] | Anticonvulsant dose [3] | Anticonvulsant dose [4] | half-life at 10000 µM [5] | half-life at 1000 µM [6] | half-life at 10000 µM [7] | half-life at 1000 µM [8] | half-life at 10000 µM [9] | half-life at 10000 µM [10] |
| --- | --- | --- | --- | --- | --- | --- | --- | --- | --- | --- |
| Br.CCCCOC(=O)C1=CCNCC1 | 25 days | 40 mg/kg | >160 mg/kg | 40 mg/kg |  |  |  |  |  |  |
| CCCC(=O)OCOC(=O)C1=CCNCC1.O=C(O)/C=C/C(=O)O |  |  |  |  | 15 min | 3.6 min | 702 min |  |  |  |
| CC(C)CC(=O)OCOC(=O)C1=CCNCC1.O=C(O)/C=C/C(=O)O |  |  |  |  | 210 min | 43.2 min | 798 min |  |  |  |
| Cl.O=C(O)C1=CCNCC1 [ISOGUVACINE HYDROCHLORIDE] |  | >80 mg/kg | >160 mg/kg | >80 mg/kg |  |  |  |  |  |  |
| CCC(=O)OCOC(=O)C1=CCNCC1.O=C(O)/C=C/C(=O)O |  | >80 mg/kg | 40 mg/kg | >80 mg/kg |  |  |  | 10.2 min | 32.4 min | 666 min |
| CCCCCC(=O)OCOC(=O)C1=CCNCC1.O=C(O)/C=C/C(=O)O |  |  |  |  | 19.2 min | 3.6 min | 780 min |  |  |  |
| Br.CCOC(=O)COC(=O)C1=CCNCC1 | 12.5 days |  |  |  |  |  |  |  |  |  |
| O=C(O)/C=C/C(=O)O.O=C(OCOC(=O)c1ccccc1)C1=CCNCC1 |  | >80 mg/kg | >160 mg/kg | >80 mg/kg | 24 min | 4.2 min | 558 min |  |  |  |
| CCC(CC)C(=O)OCOC(=O)C1=CCNCC1.O=C(O)/C=C/C(=O)O |  |  |  |  | 474 min | 138 min | 942 min |  |  |  |
| O=C(O)/C=C/C(=O)O.O=C(OCOC(=O)C1CCCCC1)C1=CCNCC1 |  |  |  |  | 8.4 min | 1.8 min | 600 min |  |  |  |
| CCCCC(=O)OCOC(=O)C1=CCNCC1.O=C(O)/C=C/C(=O)O |  |  |  |  | 16.8 min | 1.8 min | 720 min |  |  |  |
| COC(=O)C1=CCNCC1.Cl | 17.9 days |  |  |  |  |  |  |  |  |  |
| CC(=O)OCOC(=O)C1=CCNCC1.O=C(O)/C=C/C(=O)O |  | 5 mg/kg | 40 mg/kg | >80 mg/kg | 72 min | 36 min | 654 min |  |  |  |
| CC(C)(C)C(=O)OCOC(=O)C1=CCNCC1.O=C(O)/C=C/C(=O)O |  | 10 mg/kg | >160 mg/kg | 20 mg/kg | 894 min | 276 min | 1030 min |  |  |  |
| CC(C)C(=O)OCOC(=O)C1=CCNCC1.O=C(O)/C=C/C(=O)O |  |  |  |  | 43.8 min | 7.8 min | 648 min |  |  |  |
